Reference: publication PMC5198968 (Cancer Science, 2016)
Where “and” joins values, the source holds several entries; their conditions need not be identical. Equal values may be shown once. Entries after “also recorded” stand apart in the source; their conditions may differ.

Tested on: Japanese patients with advanced hepatocellular carcinoma
Assay: Adverse events
Type: in vivo, human
Method in brief: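 Oral test compound given twice daily, continuously, in 28-day cycles until progression or unacceptable AEs. Group I had mild liver impairment (Child–Pugh 5–6) and group II moderate impairment (Child–Pugh 7 or raised AST/ALT). AEs were recorded over the observation period and graded by CTCAE v3.0. The treated set was every patient receiving at least one dose, and analyses were descriptive.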

[1] = Group I (mild liver impairment), 150 mg b.i.d., n = 4
[2] = Group I (mild liver impairment), 200 mg b.i.d., n = 12
[3] = Group I (mild liver impairment), all patients, n = 16
[4] = Group I (mild liver impairment), n = 16, all grades
[5] = Group I (mild liver impairment), n = 16, grade ≥3
[6] = Group II (moderate liver impairment), 100 mg b.i.d., n = 3
[7] = Group II (moderate liver impairment), 150 mg b.i.d., n = 4
[8] = Group II (moderate liver impairment), 200 mg b.i.d., n = 7
[9] = Group II (moderate liver impairment), all patients, n = 14
[10] = Group II (moderate liver impairment), n = 14, all grades
[11] = Group II (moderate liver impairment), n = 14, grade ≥3

COC(=O)c1ccc2c(c1)NC(=O)/C2=C(\Nc1ccc(N(C)C(=O)CN2CCN(C)CC2)cc1)c1ccccc1 [nintedanib]
AEs leading to nintedanib discontinuation [1]: 0 (0.0) n (%)
AEs leading to nintedanib dose reduction [1]: 0 (0.0) n (%)
Any AE [1]: 4 (100.0) n (%)
Investigator-defined drug-related AE [1]: 3 (75.0) n (%)
Other significant AEs (leading to dose reduction or permanent discontinuation of nintedanib) [1]: 0 (0.0) n (%)
Serious AEs [1]: 0 (0.0) n (%)
Serious AEs: Fatal [1]: 0 (0.0) n (%)
Serious AEs: Immediately life-threatening [1]: 0 (0.0) n (%)
Serious AEs: Prolonged hospitalization [1]: 0 (0.0) n (%)
Serious AEs: Required hospitalization [1]: 0 (0.0) n (%)
AEs leading to nintedanib discontinuation [2]: 0 (0.0) n (%)
AEs leading to nintedanib dose reduction [2]: 5 (41.7) n (%)
Any AE [2]: 12 (100.0) n (%)
Investigator-defined drug-related AE [2]: 11 (91.7) n (%)
Other significant AEs (leading to dose reduction or permanent discontinuation of nintedanib) [2]: 5 (41.7) n (%)
Serious AEs [2]: 4 (33.3) n (%)
Serious AEs: Fatal [2]: 0 (0.0) n (%)
Serious AEs: Immediately life-threatening [2]: 0 (0.0) n (%)
Serious AEs: Prolonged hospitalization [2]: 0 (0.0) n (%)
Serious AEs: Required hospitalization [2]: 4 (33.3) n (%)
AEs leading to nintedanib discontinuation [3]: 0 (0.0) n (%)
AEs leading to nintedanib dose reduction [3]: 5 (31.3) n (%)
Any AE [3]: 16 (100.0) n (%)
Investigator-defined drug-related AE [3]: 14 (87.5) n (%)
Other significant AEs (leading to dose reduction or permanent discontinuation of nintedanib) [3]: 5 (31.3) n (%)
Serious AEs [3]: 4 (25.0) n (%)
Serious AEs: Fatal [3]: 0 (0.0) n (%)
Serious AEs: Immediately life-threatening [3]: 0 (0.0) n (%)
Serious AEs: Prolonged hospitalization [3]: 0 (0.0) n (%)
Serious AEs: Required hospitalization [3]: 4 (25.0) n (%)
Abdominal pain [4]: 4 (25.0)
Any AE [4]: 16 (100)
Ascites [4]: 1 (6.3)
Decreased appetite [4]: 6 (37.5)
Decreased platelet count [4]: 2 (12.5)
Diarrhea [4]: 8 (50.0)
Fatigue [4]: 3 (18.8)
Hyperuricemia [4]: 1 (6.3)
Hypoalbuminemia [4]: 2 (12.5)
Increased ALT [4]: 1 (6.3)
Increased AST [4]: 4 (25.0)
Increased blood bilirubin [4]: 1 (6.3)
Malaise [4]: 4 (25.0)
Malignant neoplasm progression [4]: 1 (6.3)
Nausea [4]: 7 (43.8)
Neutropenia [4]: 2 (12.5)
Pyrexia [4]: 2 (12.5)
Vomiting [4]: 6 (37.5)
Abdominal pain [5]: 0 (0.0)
Any AE [5]: 7 (43.8)
Ascites [5]: 0 (0.0)
Decreased appetite [5]: 0 (0.0)
Decreased platelet count [5]: 2 (12.5)
Diarrhea [5]: 1 (6.3)
Fatigue [5]: 1 (6.3)
Hyperuricemia [5]: 0 (0.0)
Hypoalbuminemia [5]: 0 (0.0)
Increased ALT [5]: 0 (0.0)
Increased AST [5]: 0 (0.0)
Increased blood bilirubin [5]: 0 (0.0)
Malaise [5]: 0 (0.0)
Malignant neoplasm progression [5]: 0 (0.0)
Nausea [5]: 0 (0.0)
Neutropenia [5]: 0 (0.0)
Pyrexia [5]: 0 (0.0)
Vomiting [5]: 0 (0.0)
AEs leading to nintedanib discontinuation [6]: 0 (0.0) n (%)
AEs leading to nintedanib dose reduction [6]: 1 (33.3) n (%)
Any AE [6]: 3 (100.0) n (%)
Investigator-defined drug-related AE [6]: 3 (100.0) n (%)
Other significant AEs (leading to dose reduction or permanent discontinuation of nintedanib) [6]: 1 (33.3) n (%)
Serious AEs [6]: 1 (33.3) n (%)
Serious AEs: Fatal [6]: 0 (0.0) n (%)
Serious AEs: Immediately life-threatening [6]: 0 (0.0) n (%)
Serious AEs: Prolonged hospitalization [6]: 0 (0.0) n (%)
Serious AEs: Required hospitalization [6]: 1 (33.3) n (%)
AEs leading to nintedanib discontinuation [7]: 0 (0.0) n (%)
AEs leading to nintedanib dose reduction [7]: 1 (25.0) n (%)
Any AE [7]: 4 (100.0) n (%)
Investigator-defined drug-related AE [7]: 4 (100.0) n (%)
Other significant AEs (leading to dose reduction or permanent discontinuation of nintedanib) [7]: 1 (25.0) n (%)
Serious AEs [7]: 2 (50.0) n (%)
Serious AEs: Fatal [7]: 1 (25.0) n (%)
Serious AEs: Immediately life-threatening [7]: 0 (0.0) n (%)
Serious AEs: Prolonged hospitalization [7]: 0 (0.0) n (%)
Serious AEs: Required hospitalization [7]: 2 (50.0) n (%)
AEs leading to nintedanib discontinuation [8]: 0 (0.0) n (%)
AEs leading to nintedanib dose reduction [8]: 1 (14.3) n (%)
Any AE [8]: 7 (100.0) n (%)
Investigator-defined drug-related AE [8]: 5 (71.4) n (%)
Other significant AEs (leading to dose reduction or permanent discontinuation of nintedanib) [8]: 1 (14.3) n (%)
Serious AEs [8]: 3 (42.9) n (%)
Serious AEs: Fatal [8]: 1 (14.3) n (%)
Serious AEs: Immediately life-threatening [8]: 1 (14.3) n (%)
Serious AEs: Prolonged hospitalization [8]: 1 (14.3) n (%)
Serious AEs: Required hospitalization [8]: 3 (42.9) n (%)
AEs leading to nintedanib discontinuation [9]: 0 (0.0) n (%)
AEs leading to nintedanib dose reduction [9]: 3 (21.4) n (%)
Any AE [9]: 14 (100.0) n (%)
Investigator-defined drug-related AE [9]: 12 (85.7) n (%)
Other significant AEs (leading to dose reduction or permanent discontinuation of nintedanib) [9]: 3 (21.4) n (%)
Serious AEs [9]: 6 (42.9) n (%)
Serious AEs: Fatal [9]: 2 (14.3) n (%)
Serious AEs: Immediately life-threatening [9]: 1 (7.1) n (%)
Serious AEs: Prolonged hospitalization [9]: 1 (7.1) n (%)
Serious AEs: Required hospitalization [9]: 6 (42.9) n (%)
Abdominal pain (upper abdominal pain for group II) [10]: 2 (14.3)
Any AE [10]: 14 (100)
Ascites [10]: 7 (50.0)
Decreased appetite [10]: 7 (50.0)
Decreased platelet count [10]: 1 (7.1)
Diarrhea [10]: 6 (42.9)
Fatigue [10]: 5 (35.7)
Hyperuricemia [10]: 3 (21.4)
Hypoalbuminemia [10]: 6 (42.9)
Increased ALT [10]: 4 (28.6)
Increased AST [10]: 5 (35.7)
Increased blood bilirubin [10]: 4 (28.6)
Lymphopenia [10]: 2 (14.3)
Malaise [10]: 3 (21.4)
Malignant neoplasm progression [10]: 4 (28.6)
Nausea [10]: 5 (35.7)
Neutropenia [10]: 3 (21.4)
Pyrexia [10]: 4 (28.6)
Vomiting [10]: 3 (21.4)
Abdominal pain (upper abdominal pain for group II) [11]: 0 (0.0)
Any AE [11]: 11 (78.6)
Ascites [11]: 1 (7.1)
Decreased appetite [11]: 0 (0.0)
Decreased platelet count [11]: 0 (0.0)
Diarrhea [11]: 0 (0.0)
Fatigue [11]: 0 (0.0)
Hyperuricemia [11]: 2 (14.3)
Hypoalbuminemia [11]: 1 (7.1)
Increased ALT [11]: 2 (14.3)
Increased AST [11]: 3 (21.4)
Increased blood bilirubin [11]: 0 (0.0)
Lymphopenia [11]: 2 (14.3)
Malaise [11]: 0 (0.0)
Malignant neoplasm progression [11]: 2 (14.3)
Nausea [11]: 0 (0.0)
Neutropenia [11]: 2 (14.3)
Pyrexia [11]: 0 (0.0)
Vomiting [11]: 0 (0.0)
Discontinuation of nintedanib due to AEs (both groups): No patients discontinued nintedanib due to adverse events; also recorded: No patients discontinued nintedanib due to AEs
Drug-related fatal AEs (both groups): No drug‐related fatal AEs were reported
Hypertension at grade ≥3 (both groups): not reported by any patients
Ascites, any grade (group I): 6.3%
Bleeding, incidence (group I): 12.5%
Decreased appetite, any grade (group I): 37.5%
Diarrhea, any grade (group I): 50.0%
Fatigue, any grade (group I): 18.8%
Hand-foot skin reaction (group I): one patient in group I
Hypertension, incidence (group I): 12.5%
Hypoalbuminemia, any grade (group I): 12.5%
Increased AST, any grade (group I): 25.0%
Nausea, any grade (group I): 43.8%
Serious AEs considered drug-related by the investigator (group I): grade 3 immune thrombocytopenic purpura and grade 3 hyponatremia
Thromboembolic events at grade ≥3 (group I): no patients in group I
Thromboembolic events, incidence (group I): 0.0%
Vomiting, any grade (group I): 37.5%
Patients with dose reduction of nintedanib due to AEs (group I (five patients, all on 200 mg)): 31% and 31.3%
Patients with serious AEs (all requiring hospitalization) (group I (four patients)): 25.0%
Patients with adverse events at grade ≥3 (group I (seven patients)): 43.8%
Ascites, any grade (group II): 50.0%
Bleeding at grade ≥3 (group II): no patients in group II
Bleeding, incidence (group II): 14.3%
Decreased appetite, any grade (group II): 50.0%
Diarrhea, any grade (group II): 42.9%
Fatigue, any grade (group II): 35.7%
Hand-foot skin reaction (group II): no patients in group II
Hypertension, incidence (group II): 21.4%
Hypoalbuminemia, any grade (group II): 42.9%
Increased AST, any grade (group II): 35.7%
Nausea, any grade (group II): 35.7%
Serious AEs considered drug-related by the investigator (group II): grade 2 gastroenteritis, grade 3 drug‐induced liver injury, and grade 2 pyrexia
Thromboembolic events, incidence (group II): 7.1%
Vomiting, any grade (group II): 21.4%
Patients with adverse events at grade ≥3 (group II (11 patients)): 78.6%
Thromboembolic events at grade ≥3 (group II (one patient)): 7.1%
Patients with serious AEs (all requiring hospitalization) (group II (six patients)): 42.9%
Patients with dose reduction of nintedanib due to AEs (group II (three patients, one from each dose)): 21% and 21.4%
